Activity calls are given as the source filed them.
How the values were obtained:
Bacillus thuringiensis = assay: Antibacterial activity against Bacillus thuringiensis measured after 5 to 6 hrs by microdilution titre technique; assay type: functional
Escherichia coli [1] = assay: Antibacterial activity against Escherichia coli measured after 5 to 6 hrs by microdilution titre technique; assay type: functional
Bacillus subtilis [2] = assay: Reduction in mmD expression in Bacillus subtilis ATCC 6051 at 0.5 times MIC by qRT-PCR analysis relative to control; assay type: functional, organism-based
Procedure, shortened: (§1)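 Bacteria were grown in broth with compound at 0.5 × MIC or vehicle to exponential phase (OD620 = 0.4) and then pelleted. Total RNA was reverse-transcribed, and SYBR-based real-time PCR was run against housekeeping genes. Relative expression versus control was calculated by 2^−ΔΔCT. Mean ± SEM, n = 3, significance at p < 0.05.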

Pseudomonas aeruginosa [3] = assay: Antibacterial activity against multi-drug resistant Pseudomonas aeruginosa at 100 uM measured after 5 to 6 hrs by microdilution assay; assay type: functional, organism-based
Procedure, shortened: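 Log-phase cells seeded at 1 × 10⁵ CFU/mL. Single-dose screen at 100 μM, with DMSO cosolvent at most 1% v/v. Growth measured turbidimetrically at 620 nm, before and after incubation with vigorous shaking.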

Staphylococcus aureus [4] = assay: Reduction in narG expression in methicillin-resistant Staphylococcus aureus at 0.5 times MIC by qRT-PCR analysis relative to control; assay type: functional, organism-based
Procedure, shortened: (§2)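 MRSA grown in broth containing either 0.5 × MIC of test compound or vehicle alone. Cells harvested at exponential phase (OD₆₂₀ = 0.4). Total RNA reverse-transcribed, then SYBR-based real-time PCR run. Relative expression computed by the 2^−ΔΔCT method against the vehicle control or the parent-acid-treated group. Mean ± SEM, n = 3; significance set at p < 0.05.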

Streptomyces scabiei [5] = assay: Antibacterial activity against Streptomyces scabiei CGMCC4.7610246 at 0.5 times MIC by time-kill analysis; assay type: functional, organism-based
Procedure, shortened: (§3)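 Killing kinetics for S. scabies in oat bran broth at 28 °C, starting at 5 × 10⁵ CFU/mL. Exposure was 0.5×, 1×, 2× or 4× MIC, with negative and positive controls. Samples of 1 mL were withdrawn at 0, 4, 8, 16, 24 and 36 h, serially diluted and plated, and survival was calculated from colony counts. Performed in triplicate.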

Staphylococcus aureus [6] = assay: Increase in fmhB expression in Staphylococcus aureus ATCC 25923 at 0.5 times MIC by qRT-PCR analysis relative to control; assay type: functional, organism-based; procedure, shortened: as §1
Staphylococcus aureus [7] = assay: Down regulation of mecA gene in methicillin-resistant Staphylococcus aureus at 0.5 times MIC by qRT-PCR analysis relative to 18-beta-glycyrrhetinic acid; assay type: functional, organism-based; procedure, shortened: as §2
Bacillus subtilis [8] = assay: Upregulation of yqhB expression in Bacillus subtilis ATCC 6051 at 0.5 times MIC by qRT-PCR analysis relative to control; assay type: functional, organism-based; procedure, shortened: as §1
Staphylococcus aureus [9] = assay: Upregulation of seaR expression in Staphylococcus aureus ATCC 25923 at 0.5 times MIC by qRT-PCR analysis relative to control; assay type: functional, organism-based; procedure, shortened: as §1
Bacillus subtilis [10] = assay: Antibacterial activity against Bacillus subtilis ATCC 6051 at 0.5 times MIC by time-kill analysis; assay type: functional, organism-based
Procedure, shortened: (§4)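 Time-kill in LB at 37 °C. B. subtilis or S. aureus suspensions were set at 5 × 10⁵ CFU/mL and exposed to 0.5×, 1×, 2× and 4× MIC alongside negative and positive controls. Samples of 1 mL were taken at 0, 2, 4, 6, 8, 12 and 24 h, serially diluted and plated for viable counts, and survival was calculated. Three repeats.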

Staphylococcus aureus [11] = assay: Effect on lytM expression in Staphylococcus aureus ATCC 25923 at 0.5 times MIC by qRT-PCR analysis; assay type: functional, organism-based; procedure, shortened: as §1
Bacillus subtilis [12] = assay: Upregulation of ykuD expression in Bacillus subtilis ATCC 6051 at 0.5 times MIC by qRT-PCR analysis; assay type: functional, organism-based; procedure, shortened: as §1
Staphylococcus aureus [13] = assay: Upregulation of hla expression in Staphylococcus aureus ATCC 25923 at 0.5 times MIC by qRT-PCR analysis relative to control; assay type: functional, organism-based; procedure, shortened: as §1
Bacillus subtilis [14] = assay: Upregulation of yhdT expression in Bacillus subtilis ATCC 6051 at 0.5 times MIC by qRT-PCR analysis relative to control; assay type: functional, organism-based; procedure, shortened: as §1
Staphylococcus aureus [15] = assay: Inhibition of lytM expression in methicillin-resistant Staphylococcus aureus at 0.5 times MIC by qRT-PCR analysis; assay type: functional, organism-based; procedure, shortened: as §2
Staphylococcus aureus [16] = assay: Inhibition of hla expression in methicillin-resistant Staphylococcus aureus at 0.5 times MIC by qRT-PCR analysis relative to control; assay type: functional, organism-based; procedure, shortened: as §2
Escherichia coli [17] = assay: Antibacterial activity against Escherichia coli at 100 uM measured after 5 to 6 hrs by microdilution assay; assay type: functional, organism-based
Bacillus subtilis [18] = assay: Antibacterial activity against Bacillus subtilis ATCC 6051 by time-kill analysis; assay type: functional, organism-based; procedure, shortened: as §4
Staphylococcus aureus [19] = assay: Antibacterial activity against methicillin-resistant Staphylococcus aureus by microdilution assay; assay type: functional
Procedure, shortened: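 Log-phase cells seeded at 1 × 10⁵ CFU/mL. Twofold serial dilutions made in broth with DMSO cosolvent, at most 1% v/v. Turbidity read at 620 nm before and after incubation with vigorous shaking. MIC is the lowest concentration with no apparent growth versus the medium-plus-vehicle control. Run in triplicate.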

Staphylococcus aureus [20] = assay: Down regulation of mecA gene in methicillin-resistant Staphylococcus aureus at 0.5 times MIC by qRT-PCR analysis relative to control; assay type: functional, organism-based; procedure, shortened: as §2
Staphylococcus aureus [21] = assay: Antibacterial activity against Staphylococcus aureus ATCC 25923 by time-kill analysis; assay type: functional, organism-based; procedure, shortened: as §4
Staphylococcus aureus [22] = assay: Increase in fmhB expression in Staphylococcus aureus ATCC 25923 at 0.5 times MIC by qRT-PCR analysis relative to 18-beta-glycyrrhetinic acid; assay type: functional, organism-based; procedure, shortened: as §1
Bacillus subtilis [23] = assay: Antibacterial activity against Bacillus subtilis ATCC 6051 by microdilution assay; assay type: functional
Procedure, shortened: (§5)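 Turbidimetric broth microdilution. Log-phase cells were washed and resuspended in broth (LB at 37 °C for B. subtilis and S. aureus; oat bran broth at 28 °C for S. scabies) and seeded at 1 × 10⁵ CFU/mL. Twofold serial dilutions were made with DMSO ≤1% (v/v). A620 was read, then plates were incubated with vigorous shaking. MIC was the lowest concentration with no apparent growth versus vehicle-only medium without cells. Run in triplicate.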

Bacillus subtilis [24] = assay: Upregulation of lytF expression in Bacillus subtilis ATCC 6051 at 0.5 times MIC by qRT-PCR analysis; assay type: functional, organism-based; procedure, shortened: as §1
Staphylococcus aureus [25] = assay: Inhibition of seaR expression in methicillin-resistant Staphylococcus aureus at 0.5 times MIC by qRT-PCR analysis relative to control; assay type: functional, organism-based; procedure, shortened: as §2
Staphylococcus aureus [26] = assay: Increase in fmhB expression in methicillin-resistant Staphylococcus aureus at 0.5 times MIC by qRT-PCR analysis relative to control; assay type: functional, organism-based; procedure, shortened: as §2
Pseudomonas aeruginosa [27] = assay: Antibacterial activity against Pseudomonas aeruginosa at 100 uM measured after 5 to 6 hrs by microdilution assay; assay type: functional, organism-based
Staphylococcus aureus [28] = assay: Antibacterial activity against Staphylococcus aureus ATCC 25923 at 0.5 times MIC by time-kill analysis; assay type: functional, organism-based; procedure, shortened: as §4
Streptomyces scabiei [29] = assay: Antibacterial activity against Streptomyces scabiei CGMCC4.7610246 by time-kill analysis; assay type: functional, organism-based; procedure, shortened: as §3
Staphylococcus aureus [30] = assay: Reduction in narG expression in Staphylococcus aureus ATCC 25923 at 0.5 times MIC by qRT-PCR analysis relative to control; assay type: functional, organism-based; procedure, shortened: as §1
Staphylococcus aureus [31] = assay: Antibacterial activity against Staphylococcus aureus ATCC 25923 by microdilution assay; assay type: functional; procedure, shortened: as §5
Streptomyces scabiei [32] = assay: Antibacterial activity against Streptomyces scabiei CGMCC4.7610246 by microdilution assay; assay type: functional; procedure, shortened: as §5
Staphylococcus aureus [33] = assay: Increase in fmhB expression in Staphylococcus aureus at 0.5 times MIC by qRT-PCR analysis relative to 18-beta-glycyrrhetinic acid; assay type: functional, organism-based; procedure, shortened: as §1
Streptomyces scabiei [34] = assay: Reduction in murX expression in Streptomyces scabiei CGMCC4.7610246 at 0.5 times MIC by qRT-PCR analysis relative to control; assay type: functional, organism-based; procedure, shortened: as §1
Streptomyces scabiei [35] = assay: Reduction in p450 expression in Streptomyces scabiei CGMCC4.7610246 at 0.5 times MIC by qRT-PCR analysis relative to control; assay type: functional, organism-based; procedure, shortened: as §1
Escherichia coli [36] = assay: Antibacterial activity against Escherichia coli ATCC 25922 measured after overnight incubation by microplate dilution assay; assay type: functional

CC1(C)CC[C@]2(C(=O)O)CC[C@]3(C)C(=CC[C@@H]4[C@@]5(C)CC[C@H](O)C(C)(C)[C@@H]5CC[C@]43C)[C@@H]2C1 [OLEANOLIC_ACID]
7.8 µg/mL: MIC (Escherichia coli [1])
1.9 µg/mL: MIC (Bacillus thuringiensis)

CC1(C)CC[C@]2(C(=O)O)CC[C@]3(C)C(=CC[C@@H]4[C@@]5(C)C[C@@H](O)[C@H](O)C(C)(C)[C@@H]5CC[C@]43C)[C@@H]2C1 [MASLINIC ACID]
0.9 µg/mL: MIC (Bacillus thuringiensis)
3.9 µg/mL: MIC (Escherichia coli [1])

CCOC(=O)[C@@]1(C)CC[C@]2(C)CC[C@]3(C)C(=CC[C@@H]4[C@@]5(C)[C@@H](O)[C@H](O)[C@H](O)C(C)(C)[C@@H]5CC[C@]43C)[C@@H]2C1
4.1 µg/mL: MIC (Streptomyces scabiei [32])
inactive: Activity (Pseudomonas aeruginosa [3]) | Activity (Streptomyces scabiei [5]) | Activity (Bacillus subtilis [10]) | Activity (Staphylococcus aureus [11]) | Activity (Escherichia coli [17]) | Activity (Pseudomonas aeruginosa [27]) | Activity (Staphylococcus aureus [28])
active: Activity (Bacillus subtilis [2]) | Activity (Staphylococcus aureus [4]) | Activity (Staphylococcus aureus [6]) | Activity (Staphylococcus aureus [7]) | Activity (Bacillus subtilis [8]) | Activity (Staphylococcus aureus [9]) | Activity (Bacillus subtilis [12]) | Activity (Staphylococcus aureus [13]) | Activity (Bacillus subtilis [14]) | inhibition (Staphylococcus aureus [15]) | inhibition (Staphylococcus aureus [16]) | Activity (Bacillus subtilis [18]) Dose-dependent effect | Activity (Staphylococcus aureus [20]) | Activity (Staphylococcus aureus [21]) Dose-dependent effect | Activity (Staphylococcus aureus [22]) | Activity (Bacillus subtilis [24]) | inhibition (Staphylococcus aureus [25]) | Activity (Staphylococcus aureus [26]) | Activity (Streptomyces scabiei [29]) Dose-dependent effect | Activity (Staphylococcus aureus [30]) | Activity (Staphylococcus aureus [33])
2 µg/mL: MIC (Bacillus subtilis [23])
1 µg/mL: MIC (Staphylococcus aureus [19]) | MIC (Staphylococcus aureus [31])

COC(=O)[C@@]1(C)CC[C@]2(C)CC[C@]3(C)C(=CC[C@@H]4[C@@]5(C)[C@@H](O)[C@H](O)[C@H](O)C(C)(C)[C@@H]5CC[C@]43C)[C@@H]2C1
1 µg/mL: MIC (Streptomyces scabiei [32])
inactive: Activity (Pseudomonas aeruginosa [3]) | Activity (Streptomyces scabiei [5]) | Activity (Bacillus subtilis [10]) | Activity (Escherichia coli [17]) | Activity (Pseudomonas aeruginosa [27]) | Activity (Staphylococcus aureus [28])
2 µg/mL: MIC (Staphylococcus aureus [31])
> 32 µg/mL: MIC (Staphylococcus aureus [19])
active: Activity (Streptomyces scabiei [34]) | Activity (Bacillus subtilis [18]) Dose-dependent effect | Activity (Staphylococcus aureus [21]) Dose-dependent effect | Activity (Streptomyces scabiei [29]) Dose-dependent effect | Activity (Streptomyces scabiei [35])
4 µg/mL: MIC (Bacillus subtilis [23])

CC1(C)[C@@H](O)C[C@H](O)[C@]2(C)[C@H]3CC=C4[C@@H]5C[C@@](C)(C(=O)O)CC[C@]5(C)CC[C@@]4(C)[C@]3(C)CC[C@@H]12
16 µg/mL: MIC (Escherichia coli [36])

CC1(C)CC[C@H](O)[C@]2(C)[C@H]3CC=C4[C@@H]5C[C@@](C)(C(=O)O)CC[C@]5(C)CC[C@@]4(C)[C@]3(C)CC[C@@H]12
> 250 µg/mL: MIC (Escherichia coli [36])

CC1(C)[C@@H](O)CC[C@]2(C)[C@H]3C(=O)C=C4[C@@H]5C[C@@](C)(C(=O)O)CC[C@]5(C)CC[C@@]4(C)[C@]3(C)CC[C@@H]12 [ENOXOLONE]
inactive: Activity (Bacillus subtilis [2]) | Activity (Pseudomonas aeruginosa [3]) | Activity (Staphylococcus aureus [4]) | Activity (Staphylococcus aureus [11]) | Activity (Escherichia coli [17]) | Activity (Pseudomonas aeruginosa [27]) | Activity (Staphylococcus aureus [30])
active: Activity (Bacillus subtilis [8]) | Activity (Staphylococcus aureus [9]) | Activity (Staphylococcus aureus [13]) | Activity (Bacillus subtilis [14]) | inhibition (Staphylococcus aureus [16]) | inhibition (Staphylococcus aureus [25]) | Activity (Streptomyces scabiei [35])
> 50 µg/mL: MIC (Staphylococcus aureus [19]) | MIC (Bacillus subtilis [23]) | MIC (Staphylococcus aureus [31]) | MIC (Streptomyces scabiei [32])

From ChEMBL document CHEMBL4477166, “18β-Glycyrrhetinic Acid Derivatives Possessing a Trihydroxylated A Ring Are Potent Gram-Positive Antibacterial Agents” (2016)
